Source: PubChem BioAssay (The Scripps Research Institute Molecular Screening Center)
M4 PAM – human M4 muscarinic receptor positive allosteric modulators, primary screen, CHO-K1 cells, Fluo-8 calcium fluorescence | Muscarinic acetylcholine receptor M4 (Homo sapiens), P08173 | CHO-K1 hM4/Gqi5, ACh EC20; 0% = ACh EC20, 100% = maximal ACh | activation, % at 3 µM | actives 0.4% (n = 360,000) | AID 624126, 2012;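 active means activation above its plate's cutoff, the mean activation of sample wells plus 3 SD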
CHRM4 agonist – human M4 muscarinic receptor agonists, primary screen, CHO-K1 cells, Fluo-8 calcium fluorescence; AID 624127, 2012; actives 0.14% (n = 360,000); CHO-K1 hM4/Gqi5; vehicle 0%, full acetylcholine response 100%; Muscarinic acetylcholine receptor M4 (Homo sapiens), P08173; activation, % at 3 µM;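 active means activation above the run mean over all test wells plus 3 SD, cut at about 32% in these data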;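 further: peak over basal fluorescence ratio per well then scaled between controls; 0% = DMSO wells and 100% = acetylcholine at EC100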
M5 PAM – human M5 muscarinic receptor positive allosteric modulators, primary screen, CHO-K1 cells, Fluo-8 calcium fluorescence | Muscarinic acetylcholine receptor M5 (Homo sapiens), P08912 | CHO-K1 hM5, ACh EC20 PAM; 0% = ACh EC20, 100% = ACh EC100 | activation, % at 3 µM | actives 0.3% (n = 360,000) | AID 624038, 2012;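 active means activation above the run cutoff, the mean activation of all test compounds plus 3 SD, cut at about 18% in these data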
Target sequence (P08912 whole entry, looked up): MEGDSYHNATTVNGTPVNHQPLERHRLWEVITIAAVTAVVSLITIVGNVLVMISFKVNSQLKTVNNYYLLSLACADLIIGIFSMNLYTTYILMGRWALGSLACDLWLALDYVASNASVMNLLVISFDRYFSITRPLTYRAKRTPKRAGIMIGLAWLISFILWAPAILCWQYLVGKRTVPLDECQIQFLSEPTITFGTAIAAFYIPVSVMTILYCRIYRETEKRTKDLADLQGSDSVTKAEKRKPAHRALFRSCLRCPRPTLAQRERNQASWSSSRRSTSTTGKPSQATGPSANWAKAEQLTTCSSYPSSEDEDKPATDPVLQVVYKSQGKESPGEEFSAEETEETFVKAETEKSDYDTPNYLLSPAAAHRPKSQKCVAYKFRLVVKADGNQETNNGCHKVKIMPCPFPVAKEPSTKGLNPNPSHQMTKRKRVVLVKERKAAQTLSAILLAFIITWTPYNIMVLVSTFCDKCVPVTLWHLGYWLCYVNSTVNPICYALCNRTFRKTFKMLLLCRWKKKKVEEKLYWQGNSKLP
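Assay system: CHO-K1 hM5 cells / Incubation: Fluo-8 loading 80 min at 37 °C plus 30 min room temperature / Technique: Fluo-8 calcium dye fluorescence, kinetic read / Repeats: single replicate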
CHRM5 agonist – human M5 muscarinic receptor agonists, primary screen, CHO-K1 cells, Fluo-8 calcium fluorescence. Muscarinic acetylcholine receptor M5 (Homo sapiens), P08912. CHO-K1 hM5 cells; 0% DMSO wells, 100% maximal acetylcholine response. activation, % at 3 µM. actives 0.19% (n = 360,000). AID 624037, 2012;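 active means activation above the run's mean over test compounds plus 3 SD, cut at about 23% in these data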;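 further: signal is peak over basal fluorescence ratio across the kinetic read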
M4 antag – human M4 muscarinic receptor antagonists, primary screen, CHO cells, Fluo-8 calcium fluorescence; CHO-hM4 cells, ACh EC80; AID 624125, 2012; actives 0.73% (n = 360,000); inhibition, % at 3 µM; Muscarinic acetylcholine receptor M4 (Homo sapiens), P08173;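 active means inhibition above its plate's cutoff, the mean inhibition of sample wells plus 3 SD, cut at about 27% in these data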;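 further: 0% = acetylcholine EC80 with DMSO and 100% = DMSO without agonist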
CHRM5 antagonist – human M5 muscarinic receptor antagonists, primary screen, CHO cells, Fluo-8 calcium fluorescence; Muscarinic acetylcholine receptor M5 (Homo sapiens), P08912; inhibition, % at 3 µM; CHO-hM5 cells, ACh EC80; AID 624040, 2012; actives 0.59% (n = 360,000);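 active means inhibition above a per-plate cutoff, the mean of that plate's test compounds plus 3 SD, cut at about 27% in these data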;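 further: 0% = acetylcholine EC80 with DMSO and 100% = DMSO without agonist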
Active calls of the source: *; ! = a repeat was not active. Only some compounds are listed: those with a hit (about 1.8% of all), similar ones and a draw of the others.

SMILES | M4 PAM | CHRM4 agonist | M5 PAM | CHRM5 agonist | M4 antag | CHRM5 antagonist
CCC1CN(C(=O)NCc2ccccc2)c2ccccc2O1 (stereo unspecified) | -2 | 0 | -3 | -6 | -1 | 0
O=c1ccc(-c2ccc(S(=O)(=O)N3CCN(c4cccc(Cl)c4)CC3)o2)n[nH]1 | -5 | 2 | 1 | -3 | 6 | 3
N/C(=N/OC(=O)c1ccc(Cl)cc1)c1ncc([N+](=O)[O-])s1 | 4 | 0 | 10 | 2 | -4 | -6
CCCCCCCCCCOC(=O)Cn1c(COc2ccc(Cl)cc2)[n+](C)c2ccccc21 | -13 | 6 | -15 | -8 | 18 | 21
COC(=O)c1ccc(CN2CCC(Oc3cccc(C(=O)N4CCOCC4)c3)CC2)cc1 | -15 | 4 | -13 | -7 | 61* | 67*
CCOC(=O)C1CCN(C(=O)COC(=O)/C=C/c2cccc(OC)c2OC)CC1 | 18 | 7 | 1 | 24* | -12 | 3
CCOC(=O)C1C(=O)C(=O)N(C2CCCCC2)C1C(=O)OCC (stereo unspecified) | 5 | 1 | 2 | 4 | 7 | 2
N=c1sc2ccccc2n1-c1ccccc1 | -23 | 14 | -13 | 0 | 22 | 27*
CCC(Sc1nc(N)cc(=O)[nH]1)C(=O)Nc1cc(C)on1 (stereo unspecified) | 26* | 2 | 13 | -2 | -14 | 1
O=C(NCc1cccnc1)c1ccc(Br)o1 | 11 | 0 | 0 | 0 | -15 | 6
CCC(C(=O)OCC(=O)C1(O)CCC2C3CCC4=CC(=O)CCC4(C)C3C(O)CC21C)C(C)C (stereo unspecified) | -12 | 15 | -27 | -6 | 28* | 19
COC(=O)c1ccc2c(c1)sc(=NC(=O)CCS(=O)(=O)c1ccccc1)n2C | 18* | 8 | 2 | 4 | -6 | -10
C=CC[C@H](CC(=O)N(CCO)Cc1ccccc1)C(=O)N[C@H](COC(=O)[C@@H](CC=C)CC(=O)OC(C)(C)C)Cc1c[nH]c2ccccc12 | -4 | 14 | -21 | 4 | 27* | 14
CCN(CC)CCNC(=O)c1ccc(NC(=O)c2ccc3c(c2)CCC3)cc1 | -4 | 1 | -2 | -10 | -16 | -1
CN1CCN(c2ccncc2S(=O)(=O)N2CCCCC2)CC1 | -3 | 1 | -20 | -6 | -1 | 0
O=C1NC(=S)S/C1=C\c1cc(Cl)cc(Cl)c1O | -13 | 52* | -41 | 193* | 12 | 30*
Cc1ccn2c(NCc3ccccc3)c(-c3cccs3)nc2c1 | 20* | 2 | 1 | -10 | -18 | -12
CC(NC(=O)Cn1ccsc1=N)C12CC3CC(CC(C3)C1)C2 (stereo unspecified) | -3 | 6 | -1 | -10 | -7 | -2
N#CCCn1cc(/C=N/O)c(-c2ccccc2)n1 | 19 | 1 | 9 | 2 | 2 | -8
CCOC(=O)C1C(=O)C=C(c2ccc(C)cc2)CC1c1cccc([N+](=O)[O-])c1 (stereo unspecified) | -11 | 3 | -16 | -4 | 4 | 24
CC(OC(=O)CSc1ccccc1)C(=O)NC1CCCCC1C (stereo unspecified) | 7 | 2 | 0 | 0 | -2 | 0
CCNC(=S)N/N=C/c1ccc(OCC(=O)Nc2ccc(OC)cc2)c(OC)c1 | -25 | 21 | -18 | 2 | 32* | 21
CCN(CC(=O)Nc1ccccc1C(F)(F)F)C(=O)CSCC(=O)Nc1cc(C)on1 | 23* | 0 | 7 | -2 | -8 | -7
O=[N+]([O-])c1ccc(Sc2cccc[n+]2[O-])c2nonc12 | -42 | 6 | -14 | 17 | 64* | 41*
CC(=O)NNc1nc(-c2ccc(C)cc2)cs1 | -1 | 0 | -1 | -3 | 7 | 2
